From PubChem BioAssay
The list is not random: actives were taken first. Their share in the collection is about 3.7%.
KCNK9 inh – KCNK9 potassium channel inhibitors, primary screen, HEK293 cells, thallium flux; 310,000 compounds, 1.2% hits; B-score at 10 µM; FluxOR thallium flux fluorescence; hits give low values; AID 488922, 2010;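 active means ratio B-score over 3 SD below the library mean, with starting fluorescence within 5 SD of its mean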;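 further: negative B-score means less thallium flux so channel inhibition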
Kir21 block – inhibitors of mouse Kir2.1 inward-rectifier potassium channel; Inward rectifier potassium channel 2 (Mus musculus), P35561; HEK293-Kir2.1, FluxOR thallium flux fluorescence; hits give low values; B-score at 10 µM; 310,000 compounds, 0.85% hits; AID 1672, 2009;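 active means fluorescence ratio B-score at or below minus 3 SD of library scores, with starting-brightness B-score within 2 SD, cut at about -4.2 in these data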;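 further: channel flux triggered by added potassium and thallium sulfate stimulus; B-score of peak minus minimum fluorescence over baseline after thallium stimulus; more negative B-score means stronger Kir2.1 block with less thallium influx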
Target sequence (P35561 whole entry, looked up): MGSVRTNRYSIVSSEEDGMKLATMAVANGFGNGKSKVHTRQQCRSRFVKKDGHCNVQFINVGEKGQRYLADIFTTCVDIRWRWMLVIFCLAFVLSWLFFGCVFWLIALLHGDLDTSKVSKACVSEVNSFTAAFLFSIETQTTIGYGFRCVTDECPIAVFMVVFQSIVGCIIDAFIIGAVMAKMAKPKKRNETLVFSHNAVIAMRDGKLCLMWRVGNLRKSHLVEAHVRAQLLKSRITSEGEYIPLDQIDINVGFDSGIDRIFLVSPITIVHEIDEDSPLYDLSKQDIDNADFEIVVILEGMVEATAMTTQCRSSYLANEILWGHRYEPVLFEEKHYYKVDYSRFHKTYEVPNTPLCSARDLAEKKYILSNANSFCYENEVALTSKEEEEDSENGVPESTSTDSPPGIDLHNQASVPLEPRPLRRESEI
KCNQ1 pot – potentiators or activators of KCNQ1 channel, primary screen, cell-based, thallium flux, high-throughput. Potassium voltage-gated channel subfamily KQT member 1 (Homo sapiens), P51787. CHO-K1 KCNQ1, thallium flux FluxOR fluorescence; hits give high values. B-score at 10 µM. 310,000 compounds, 0.35% hits;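 active means fluorescence ratio B-score, a plate-corrected score, at least three library SD, with initial intensity B-score within 5 SD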
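Material: CHO-K1 cells stably expressing KCNQ1. Medium: assay buffer for compound exposure, DMSO matched across wells. Reagent: K+/Tl+ depolarizing stimulus. Compound dosing: single-concentration screen. Times: 37 °C overnight plating, 90-min dark dye load, 20-min compound pretreatment. Technique: FluxOR Tl+ flux fluorescence.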
hERG protect – hERG rescue from dofetilide block, primary screen, cell-based, CHO-hERG, FluxOR thallium flux, dofetilide IC70 | AID 1511, 2009 | 310,000 compounds, 0.51% hits | activation (rescue from dofetilide block), less the hit threshold, % at 10 µM | Voltage-gated inwardly rectifying potassium channel KCNH2 (Homo sapiens), Q12809 | dofetilide IC70 present;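 active means activation above the mean of controls blocked by dofetilide plus 5 SD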;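 further: thallium influx through hERG after potassium depolarization seen as dye fluorescence rise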
KCNQ1 block – inhibitors of human KCNQ1 channel, primary screen, cell-based, thallium flux, high-throughput; Potassium voltage-gated channel subfamily KQT member 1 (Homo sapiens), P51787; CHO-K1 KCNQ1, FluxOR thallium flux fluorescence; hits give high values; B-score at 10 µM; 310,000 compounds, 1.3% hits; AID 2642, 2010;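 active means compounds whose thallium flux B-score, printed positive for inhibition, exceeds three library SD while starting fluorescence stays within three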;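 further: channel opened by potassium depolarization with thallium stimulus after 20 min compound exposure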
KCNK3 inh – human KCNK3 channel inhibitors, primary screen, CHO cells, FluxOR thallium flux, B-score; FluxOR fluorescence; hits give low values; AID 602410, 2012; B-score at 10 µM; Potassium channel subfamily K member 3 (Homo sapiens), O14649; 340,000 compounds, 0.84% hits;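 active means B-score under library mean minus 4 SD, starting fluorescence ratio at most library mean plus 5 SD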;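 further: more negative B-score means stronger inhibition of thallium flux through KCNK3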
KCNK9 inh conf – KCNK9 potassium channel inhibitors, confirmation, HEK293 cells, thallium flux, duplicate. shares compounds with KCNK9 inh. FluxOR thallium flux fluorescence. inhibition, % at 10 µM. 4,900 compounds, 43% hits;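 active means thallium signal inhibited by more than 5 SD of the compound-free buffer control wells, on both duplicate plates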;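 further: 0% = assay buffer control wells without compound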
Kir2-1 spec – mouse Kir2.1 channel inhibition, confirmation, selectivity assay for KCNK9 modulator project, cell-based, HEK293, thallium flux; Kir2.1 cells, FluxOR thallium flux fluorescence; 4,900 compounds, 4% hits; AID 492993, 2010; shares compounds with KCNK9 inh; inhibition, % at 10 µM;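 active means thallium signal drop more than 5 SD beyond the mean of the no-compound control wells, seen in both duplicate plates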;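 further: signal is fluorescence rise after thallium addition divided by baseline fluorescence; plate controls were assay buffer only for no effect and full block by chlorpromazine control for full effect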
HEK293 Tl ctr – thallium flux in non-induced HEK293 cells, confirmation, counter-screen for KCNK9 inhibitor project, cell-based, second counter screen, non-induced KCNK9-HEK293 | shares compounds with KCNK9 inh | FluxOR thallium flux | inhibition, % at 10 µM | 4,900 compounds, 40% hits | AID 492997, 2010;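 active means thallium signal drop beyond 5 SD of the untreated control mean, on both duplicate plates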;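 further: plate controls were buffer only IC0 wells for no effect and SID17386958 at its maximal inhibitory level for full effect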
Active calls of the source: *; i = inactive; . = not tested or not shown.

SMILES | KCNK9 inh | Kir21 block | KCNQ1 pot | hERG protect | KCNQ1 block | KCNK3 inh | KCNK9 inh conf | Kir2-1 spec | HEK293 Tl ctr
C=CCn1c(SCC(=O)c2c(N)n(C)c(=O)n(C)c2=O)nnc1-c1ccoc1C | . | . | . | . | . | i | . | . | .
Cc1ccc(-c2nc(CC(=O)Nc3cccc(S(=O)(=O)NC4=NCCC4)c3)cs2)cc1 | . | . | . | . | . | i | . | . | .
Cc1ccc(C)c(OCCn2c(=O)c3c(ncn3C3CCCC3)n(Cc3ccccc3)c2=O)c1 | i | -0.7 | i | -13 | i | i | i | i | i
COc1ccc(Sc2nnc(Cc3ccccc3)c3ccccc23)cc1 | -15* | 0.06 | i | -7 | i | i | i | i | 27%*
CC1(C)SC(C)(C)N(C=O)C1C(=O)O (stereo not drawn) | . | . | . | . | . | i | . | . | .
COc1cc(C2C(C#N)=C(N)Oc3cc(N(C)C)ccc32)cc2c1OCO2 (stereo not drawn) | -8.6* | -1.7 | i | -12 | i | i | 34%* | i | 54%*
O=C(COC(=O)c1ccc(F)cc1F)Nc1cc(S(=O)(=O)N2CCOCC2)ccc1Cl | . | . | . | . | . | i | . | . | .
CCC(C)NC(=O)c1cc2c(=O)n3cccc(C)c3nc2s1 (stereo not drawn) | i | -0.09 | i | -11 | i | i | . | . | .
O=C(/C=C/NNC(=O)c1cccc(Br)c1)c1cccc(Br)c1 | -9* | 1.4 | i | -15 | i | -9* | 38%* | i | 34%*
CN(Cc1c(F)cccc1Cl)C(=O)c1cc2ccccc2o1 | i | -0.2 | i | -13 | i | i | . | . | .
COc1ccc(N(CC(=O)Nc2cccnc2)S(=O)(=O)c2ccccc2)cc1Cl | i | -0.32 | i | -10 | i | i | . | . | .
CC(C)C(CCNC1CCN(C)CC1)c1ccc(Cl)cc1 (stereo not drawn) | i | -1.4 | i | -6 | i | i | . | . | .
O=C(NNC(=S)Nc1ccc(Cl)c(Cl)c1)c1ccccn1 | i | 0.43 | i | -11 | i | i | i | i | i
O=C(Cc1ccc(Cl)cc1)NNC(=S)NC(=O)c1cccs1 | i | 1.2 | i | -11 | i | i | . | . | .
O=C(COC(=O)c1ccc(Cl)nc1)Nc1ccc2c(c1)OCCO2 | . | . | . | . | . | i | . | . | .
C=CCNc1nc(-c2c(C)nc3sccn23)cs1 | i | -2.6 | i | -15 | i | i | . | . | .
CC1(C)C2CCC1(C)C(SC(=N)N)C2 (stereo not drawn) | . | . | . | . | . | i | . | . | .
COc1cc(C)nc(N(Cc2ccccc2)S(=O)(=O)c2ccccc2)n1 | -16* | 0.15 | i | -12 | i | i | 56%* | i | 44%*
CCCc1nc(NCCCOCC)c2nnn(Cc3ccccc3)c2n1 | i | 0.39 | i | -6 | i | i | . | . | .
Cc1ccc(-c2csc3ncnc(SCC(=O)NCc4ccc5c(c4)OCO5)c23)cc1 | i | 0.58 | i | -3 | i | i | . | . | .
c1cnc2ccc(C(c3nnnn3C3CCCC3)N3CCN(c4nc5ccccc5s4)CC3)cc2c1 (stereo not drawn) | -9.2* | 0.33 | i | -8 | i | -9.1* | i | i | 40%*
CN(c1ccccc1C(=O)Nc1ccccc1-c1ccccc1)S(C)(=O)=O | i | 0.68 | i | -4 | i | i | . | . | .
N#Cc1nc(-c2ccccc2)oc1NCc1ccco1 | i | 1.9 | i | -5 | i | i | . | . | .
COc1cccc(CNC(=O)c2cc(S(=O)(=O)N3CCCC3)cn2C)c1 | i | 1.2 | i | -10 | i | i | . | . | .
O=C(CCC1CCCN(C(=O)CCN2CCCCC2=O)C1)NCc1ccccc1F (stereo not drawn) | i | -0.07 | i | -4 | i | i | . | . | .
SMILES | KCNK9 inh | Kir21 block | KCNQ1 pot | hERG protect | KCNQ1 block | KCNK3 inh | KCNK9 inh conf | Kir2-1 spec | HEK293 Tl ctr
CCOc1ccccc1C(=O)N1CCN(C(c2ccccc2)c2ccccc2)CC1 | -8.4* | -0.02 | i | -12 | i | i | i | i | 26%*
CCCCN(C(=O)NCCCCCCNC(=O)N(CCCC)C1CCS(=O)(=O)C1)C1CCS(=O)(=O)C1 (stereo not drawn) | i | -0.55 | i | -10 | i | i | . | . | .
Clc1cccc2sc(N3CCCCC3)nc12 | i | 1.6 | i | -9 | i | i | . | . | .
Cc1cccc(-n2cc(-c3ccc([N+](=O)[O-])cc3)[nH]c2=S)c1 | i | 1.7 | i | -4 | i | i | . | . | .
Cc1ccc(C(=O)OCC(=O)N2CCC(C)CC2)cc1S(=O)(=O)N1CCCCC1 | i | -2.8 | i | -9 | i | i | i | i | i
Cn1c(=O)oc2cc(S(=O)(=O)CCC(=O)N3CCN(c4ccccc4F)CC3)ccc21 | i | -2.3 | i | -3 | i | i | . | . | .
c1ccc(Cc2noc(CN3CCN(C4CCc5ccccc5C4)CC3)n2)cc1 (stereo not drawn) | i | -0.05 | i | -13 | i | i | i | i | i
Cc1onc(-c2ccc(Cl)cc2)c1-c1ccnn1S(=O)(=O)c1cccc(C(F)(F)F)c1 | -11* | 1.3 | i | -13 | i | i | 55%* | i | 47%*
COc1ccc(N2CCN(c3nc(-c4cccs4)nc4ccccc34)CC2)cc1 | -14* | 1.9 | i | -17 | i | i | 31%* | i | 28%*
C/C(=N\Nc1nc2ccccc2s1)c1ccc(Br)s1 | i | 1.1 | 10* | 2 | i | i | i | i | i
